From ChEMBL document CHEMBL1148609, “Orally active purine-based inhibitors of the heat shock protein 90” (J Med Chem, 2006) come the findings set out here.

Calls of active or inactive are those of the source. The calls are words filed in the database; no cut-off is given here.

By IC50 is commonly meant the midpoint of a concentration-inhibition curve. The low end stands for inhibition by little substance, the high end for a need for much substance. In general, clearance refers to the rate of elimination divided by the concentration. Broadly, the half-life is how long it takes for the measured level to halve. High values mean slow decline, low ones rapid decline. A word on the Cmax: it is the maximum level reached in the sampled fluid or tissue. In general, Tmax refers to the time from dosing to the highest level. One may read the AUC as concentration integrated over time. High values mean high exposure, low ones low exposure. One may read the bioavailability as the share of a dose that reaches the circulation, judged against a reference dose that is usually intravenous.

One data set concerns MCF7. The data set is described as follows: Growth inhibition in breast cancer MCF7 cell line by MTS assay. It counts as functional, cell-based. As to conditions: Homo sapiens. In outline:
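MCF-7 breast cancer cells exposed to compound for 5 days, then MTS added and formazan read at 490 nm. […] Values are the mean of at least three independent observations.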
(In general: Formazan colour is commonly taken as a measure of viable cells.)

Data set [1] concerns Mus musculus. The data set is described as follows: Upregulation of Hsp70 in murine N87 xenograft model at (2*200 mg/kg/day), po. Format: functional, organism-based.
Data set [2] in a line: Clearance in BALB/c mice at 10 mg/kg, iv. Format: ADME, organism-based. Details: dose 10 mg/kg, route intravenous. As to conditions: mouse, in vivo. In a few lines: (§1)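 Balb/C mice, three dosed orally by gavage (5-20 mL/kg) and three intravenously; H3PO4 salts formulated as a phosphatidylcholine/water dispersion. Six blood samples collected, the last 4 h postdose. Plasma levels measured by HPLC (detection limit 0.5 µg/mL).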

Data set [3] is described as follows: Half life in BALB/c mice at 10 mg/kg, iv. Also on record: dose 10 mg/kg, route intravenous. The conditions noted are these: mouse, in vivo. It counts as ADME, organism-based. In a few lines: as §1
Data set [4] in a line: Volume of distribution in BALB/c mice at 10 mg/kg, iv. It counts as ADME, organism-based. Also on record: dose 10 mg/kg, route intravenous. The conditions noted are these: mouse, in vivo, read-out: Vdss. In outline: as §1
Data set [5] is described as follows: Cmax in BALB/c mice at 100 mg/kg, po. Format: ADME, organism-based. Details: dose 100 mg/kg, route oral. The conditions noted are these: mouse, in vivo. In outline:
as §1

Data set [6] can be described thus: Tmax in BALB/c mice at 100 mg/kg, po. Format: ADME, organism-based. Also on record: dose 100 mg/kg, route oral. As to conditions: mouse, in vivo. In outline:
as §1

Data set [7] is described as follows: (§2) AUC in BALB/c mice at 100 mg/kg, po. Format: ADME, organism-based, Plasma. Also on record: dose 100 mg/kg, route oral. As to conditions: BALB/c, mouse, plasma. In outline: as §1
Data set [8] can be described thus: Half life in BALB/c mice at 100 mg/kg, po. Format: ADME, organism-based. Details: dose 100 mg/kg, route oral. As to conditions: mouse, in vivo. In outline: as §1
The nature of data set [9]: (§3) Bioavailability in BALB/c mice at 100 mg/kg, po. Format: ADME, organism-based. As to conditions: BALB/c, mouse, in vivo. In outline: as §1
In data set [10] the test system is Mus musculus. The data set is described as follows: Tumor growth inhibition in murine xenograft model using N87 stomach cancer cell line at 200 mg/kg/day, po. Format: functional, organism-based. As to conditions: NCI-N87. In a few lines:
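Female nu/nu athymic mice, 6-8 weeks old, implanted sc in the flank with N87 tumor fragments (~2 mm³) or 5 × 10⁶ cells. Established tumors of 50-200 mm³ used, n = 6-10 per group. H3PO4 salt given orally at 1 × 200 or 2 × 100 mg/kg/day, 5 days/week; vehicle-dosed controls. Caliper volumes (l × w²)/2 taken twice weekly.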

The test system of data set [11] is Mus musculus. The data set is described as follows: Degradation of pHER2 in murine N87 xenograft model at (2*200 mg/kg/day), po. Format: functional, organism-based. In outline: (§4)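 Mice bearing N87 gastric tumor xenografts (high HER-2) given the H3PO4 salt orally at 2 × 200 or 2 × 100 mg/kg/day for 3 days. Reference arm received 17-AAG ip at 90 mg/kg once daily. Animals sacrificed 24 h after the last dose and client proteins in tumor lysates assessed by Western blot.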

For data set [12], the system named is Mus musculus. The data set is described as follows: Degradation of pAKT in murine N87 xenograft model at (2*200 mg/kg/day), po. It counts as functional, organism-based. In outline:
as §4

The subject of data set [13] is Mus musculus. Description: Degradation of pRaf in murine N87 xenograft model at (2*200 mg/kg/day), po. Format: functional, organism-based. In a few lines:
as §4

Data set [14] concerns Mus musculus. The data set is described as follows: Degradation of HER2 in murine N87 xenograft model at (2*200 mg/kg/day), po. Format: functional, organism-based. In a few lines:
as §4

The subject of data set [15] is Mus musculus. The data set is described as follows: Degradation of PI3K in murine N87 xenograft model at (2*200 mg/kg/day), po. Format: functional, organism-based. In a few lines: as §4
For data set [16], the system named is Mus musculus. Description: Degradation of HER2 in A549 tumor xenograft at 200 mg/kg, po. It counts as functional, organism-based. Also on record: dose 200 mg/kg. In outline:
(§5)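 Female nu/nu athymic mice (6-8 weeks old) carrying subcutaneous A549 lung cancer xenografts received a single oral gavage dose of the H₃PO₄ salt (200 mg/kg), formulated as a phosphatidylcholine/water dispersion. Mice were sacrificed at 6, 24 or 48 h, and tumors were harvested. HER-2, pHER-2, pAKT, pRaf and Hsp70 levels were assessed by Western blot.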

Data set [17] deals with Mus musculus. Description: Upregulation of Hsp70 in A549 tumor xenograft at 200 mg/kg, po. Format: functional, organism-based. Details: dose 200 mg/kg. In a few lines: as §5
The next data set concerns A549. Description: Degradation of pHER2 in A549 tumor xenograft at 200 mg/kg, po. It counts as functional, organism-based. Also on record: dose 200 mg/kg. The conditions noted are these: Mus musculus. In a few lines:
as §5

For data set [18], the system named is Mus musculus. The data set is described as follows: Degradation of pAKT in A549 tumor xenograft at 200 mg/kg, po. It counts as functional, organism-based. Also on record: dose 200 mg/kg. In a few lines:
as §5

In data set [19] the test system is Mus musculus. Description: Degradation of pRaf in A549 tumor xenograft at 200 mg/kg, po. It counts as functional, organism-based. Also on record: dose 200 mg/kg. In outline: as §5
Data set [20] deals with Heat shock protein HSP 90-alpha (Homo sapiens) (UniProt P07900). Description: Hsp90 inhibition measured as HER-2 degradation in MCF-7 cells.
Data set [21] relates to Mus musculus. The description is as §2. Format: ADME, organism-based, Plasma. Also on record: dose 100 mg/kg, route oral. As to conditions: in vivo. In a few lines:
as §1

The subject of data set [22] is Mus musculus. The description is as §3. It counts as ADME, organism-based. As to conditions: in vivo. In a few lines:
as §1

With `C#CCCCn1c(Sc2cc(OC)ccc2I)nc2c(N)ncnc21`, the IC50 with MCF7 is 700 nM.
`COc1ccc(I)c(Sc2nc3c(N)ncnc3n2CCCNC(C)C)c1`: the result in the data set on Mus musculus [1], with Mus musculus [10], in the data set with Mus musculus [11], with Mus musculus [12], in the data set with Mus musculus [13] and in the data set with Mus musculus [14] was Active. Further, the IC50 in the data set with MCF7 was determined as 600 nM. The clearance in data set [2] came to 62 mL/min/kg. The half-life was 4.2 h in [3] and 1.5 h in [8]. Moreover, in data set [4], the Vd amounted to 22 L/kg. For the same molecule, the peak level in data set [5] (Cmax) was 4700 ng/mL. Besides, the Tmax in [6] turned out to be 0.5 h. Besides, the AUC in data set [7] was 7500 ng·h/mL. In [9], this molecule displayed a bioavailability of 55%. Moreover, the result with Mus musculus [15] was inactive.
For the molecule `COc1ccc(I)c(Sc2nc3c(N)ncnc3n2CCNCC(C)C)c1`, the IC50 was 200 nM in the data set on MCF7 and 100 nM in data set [20]. The result in the data set on Mus musculus [16], in the data set on Mus musculus [17], with A549, in the data set with Mus musculus [18] and in the data set with Mus musculus [19] was Active.
Turning to `COc1ccc(I)c(Sc2nc3c(N)ncnc3n2CCCNC(C)(C)C)c1`, the IC50 in the data set with MCF7 amounted to 200 nM.
`COc1ccc(I)c(Sc2nc3c(N)ncnc3n2CCNCC(C)(C)C)c1` came in with an IC50 in the data set with MCF7 of 500 nM. For the same molecule, the outcome with Mus musculus [10] was Active.
Take `C#CCCCn1c(Sc2cc(OC)c(OC)c(OC)c2Cl)nc2c(N)nc(F)nc21`: the IC50 with MCF7 stood at 1200 nM.
In the data set with MCF7, `CCC(C)NCCCn1c(Sc2cc(OC)ccc2I)nc2c(N)ncnc21` (stereo not drawn) had an IC50 of 200 nM. Also, the values for the half-life in [3] and in data set [8] were 1.3 h and 0.7 h, respectively. Moreover, the Vd in data set [4] stood at 3.4 L/kg. In data set [5], this molecule came in with a peak concentration (Cmax) of 4800 ng/mL. In [6], the Tmax amounted to 0.5 h. The molecule also yielded an AUC in the data set with Mus musculus [21] of 380 µg·min/mL. For the same molecule, the F in the data set with Mus musculus [22] is reported as 28%. The outcome in the data set on Mus musculus [10] was Active.
As to `CCC(CC)NCCCn1c(Sc2cc(OC)ccc2I)nc2c(N)ncnc21`, in the data set on MCF7, the IC50 worked out at 200 nM.
